# Results as given in article PMC2937276 (Molecular cancer therapeutics, 2010).
# Experiments:
# [1] = test system: GBM culture 102; assay: XTT cell proliferation assay; format: cell-based, Mouse; settings: Mus musculus, 36 h
# Procedure, shortened: (§1)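 Primary human or mouse GBM cultures (DMEM, 10% FBS) were seeded at 5000 cells per 96-well well. Cells were cultured with test compound or vehicle for 36 h. Proliferation was read by XTT assay in quadruplicate. IC50 came from nonlinear-regression curve fitting.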
# [2] = Hepatotoxicity and toxicity on exposure in mice; format: in vivo
# [3] = test system: GBM cells; assay: Apoptosis analysis; format: cell-based, Mouse; settings: 250 nM
# Procedure, shortened: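 Two apoptosis read-outs on primary mouse GBM cultures (DMEM, 10% FBS), each with 250 nM compound for the indicated times. Pyknotic nuclei: 10,000 cells per chamber-slide well, fixed in fresh 4% PFA for 15 min, Hoechst 33258 at 5 µg/ml for 5 min. Nuclei were scored by fluorescence microscopy as % pyknotic over total across three areas. Cleaved caspase-3: western blot. Mean of three independent experiments ± SD.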
# [4] = test system: GBM culture 42; assay: XTT cell proliferation assay; format: cell-based, Mouse; settings: Mus musculus, 36 h
# Procedure, shortened: as §1
# [5] = test system: EGFR-driven mouse GBM tumor primary cell cultures (GBM-1 & -2); assay: Cell counting, growth of GBM cell cultures under drug; format: cell-based; settings: increasing concentrations for 24 hours; 250 nM over time
# Procedure, shortened: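 Mouse primary GBM cultures (GBM-1: wild-type plus vIII EGFR; GBM-2: EGFRvIII), alongside primary mouse astrocytes, kept in DMEM with 10% FBS. Cells exposed to increasing test-compound concentrations for 24 h, or to 250 nM for varying times. Viable cells counted and expressed as percent of untreated cells. Mean of triplicates with S.D.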
# [6] = test system: GBM culture 46; assay: XTT cell proliferation assay; format: cell-based, Mouse; settings: Mus musculus, 36 h
# Procedure, shortened: as §1
# [7] = test system: GBM culture GBM-2; assay: XTT cell proliferation assay; format: cell-based, Mouse; settings: Mus musculus, GBM2, 36 h
# Procedure, shortened: as §1
# [8] = test system: GBM culture GBM12; assay: XTT cell proliferation assay; format: cell-based, Human; settings: Homo sapiens, 36 h
# Procedure, shortened: as §1
# [9] = test system: GBM culture 2414; assay: XTT cell proliferation assay; format: cell-based, Mouse; settings: Mus musculus, 36 h
# Procedure, shortened: as §1
# [10] = test system: GBM culture 2000; assay: XTT cell proliferation assay; format: cell-based, Mouse; settings: Mus musculus, 36 h
# Procedure, shortened: as §1
# [11] = test system: GBM culture 2231; assay: XTT cell proliferation assay; format: cell-based, Mouse; settings: Mus musculus, 36 h
# Procedure, shortened: as §1
# [12] = test system: Hsp90 client proteins EGFR, Akt, Cdk4 and Cyclin D1; assay: Immunoblot analysis of Hsp90 client proteins in mouse GBM cultures; format: cell-based
# Procedure, shortened: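 Mouse GBM-1 and GBM-2 cultures and primary astrocytes treated with 250 nM test compound for varying times, or for 24 h against vehicle. RIPA lysates with 5 mM Na3VO4 and protease inhibitors. 40 µg resolved by SDS-PAGE onto PVDF, blocked in TBS-T/BSA/milk. Primary antibodies overnight at 4°C, secondary 1:10000 for 1 h at room temperature, ECL detection. Dynamin as control.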
# [13] = test system: GBM culture GBM8; assay: XTT cell proliferation assay; format: cell-based, Human; settings: Homo sapiens, 36 h
# Procedure, shortened: as §1
# [14] = test system: primary astrocytes cultures; assay: Cell counting, growth of primary astrocytes under drug; format: cell-based, Mouse; settings: increasing concentrations for 24 hours; 250 nM over time
# Procedure, shortened: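 Primary mouse astrocyte cultures were grown with rising compound concentrations for 24 h, then counted. A second set was exposed to 250 nM for the indicated times before viable-cell counts. Counts are expressed as % of untreated cells. Values are means of triplicates with SD; t-test.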
# [15] = test system: GBM culture 69; assay: XTT cell proliferation assay; format: cell-based, Mouse; settings: Mus musculus, 36 h
# Procedure, shortened: as §1
# [16] = test system: GBM culture GBM22; assay: XTT cell proliferation assay; format: cell-based, Human; settings: Homo sapiens, 36 h
# Procedure, shortened: as §1
# [17] = test system: GBM culture GBM39; assay: XTT cell proliferation assay; format: cell-based, Human; settings: Homo sapiens, GBM39, 36 h
# Procedure, shortened: as §1
# [18] = test system: GBM culture 41; assay: XTT cell proliferation assay; format: cell-based, Mouse; settings: Mus musculus, 36 h
# Procedure, shortened: as §1
# [19] = test system: GBM culture GBM15; assay: XTT cell proliferation assay; format: cell-based, Human; settings: Homo sapiens, 36 h
# Procedure, shortened: as §1
# [20] = test system: GBM culture 2415; assay: XTT cell proliferation assay; format: cell-based, Mouse; settings: Mus musculus, 36 h
# Procedure, shortened: as §1
# [21] = test system: GBM culture 2227; assay: XTT cell proliferation assay; format: cell-based, Mouse; settings: Mus musculus, 36 h
# Procedure, shortened: as §1
# [22] = test system: GBM culture GBM59; assay: XTT cell proliferation assay; format: cell-based, Human; settings: Homo sapiens, 36 h
# Procedure, shortened: as §1
# [23] = test system: GBM culture 2736; assay: XTT cell proliferation assay; format: cell-based, Mouse; settings: Mus musculus, 36 h
# Procedure, shortened: as §1
# [24] = Brain concentrations of HSP90 inhibitors after a single i.p. injection; settings: NCR-Nude, mouse, intraperitoneal
# [25] = test system: Hsp90 client proteins EGFR, Akt, Cdk4 and CyclinD1; assay: Immunoblot analysis of Hsp90 client proteins in human GBM cultures; format: cell-based; settings: human primary GBM culture cells; 250 nM, 24 hours
# Procedure, shortened: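 Human primary GBM cultures in DMEM with 10% FBS, given 250 nM test compound or vehicle for 24 h. Lysed in RIPA with 5 mM Na3VO4 and protease inhibitors. Equal protein (40 µg) resolved by SDS-PAGE, transferred to PVDF, blocked in TBS-T with 1% BSA and 5% milk. Primary antibodies overnight at 4°C, secondary 1:10000 for 1 h at room temperature, ECL.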
# [26] = test system: GBM culture 103; assay: XTT cell proliferation assay; format: cell-based, Mouse; settings: Mus musculus, 36 h
# Procedure, shortened: as §1
smiles,measurement,setting,value
O=C1OCC/C=C/CC/C=C/C(=N/OCC(=O)N2CCCCC2)Cc2c(Cl)c(O)cc(O)c21 [NXD30001],IC50,[1],360 ± 21.6 nM
same,toxicity observed in the treated animals,[2]; GBM-bearing mice treated with 100 mg/kg i.p.,absence of toxicity
same,hepatotoxicity,"[2]; short and long term exposure in mice, data not shown and ref 13",does not result in hepatotoxicity
same,cleaved-caspase 3 (western blot),[3],appearance of cleaved-caspase 3
same,increase in apoptosis level (pyknotic nucleated cells),[3],10 fold
same,IC50,[4],73.8 ± 0.7 nM
same,inhibition of GBM cell growth,[5],dose and time dependent inhibition of GBM cell growth
same,IC50,[6],54.3 ± 12.5 nM
same,IC50,[7],111 ± 9.4 nM
same,IC50,[8],2330 ± 60 nM
same,IC50,[9],31.7 ± 4.9 nM
same,IC50,[10],115 ± 9.4 nM
same,IC50,[11],146 ± 3.7 nM
same,Hsp90 client protein levels (western blot),"[12]; GBM-1 & -2 cultures, 250 nM for the indicated times","degradation of the Hsp90 client proteins EGFR, Akt, Cdk4 and Cyclin D1"
same,Hsp90 client protein levels (western blot),"[12]; mouse primary GBM culture cells, 250 nM, 24 hours","deplete the Hsp90 client proteins EGFR, Akt, Cdk4 and CyclinD1"
same,IC50,[13],5690 ± 450 nM
same,inhibition of astrocyte growth,[14],but not of astrocytes
same,IC50,[15],73.4 ± 2.5 nM
same,IC50,[16],5260 ± 152 nM
same,IC50,[17],111.6 ± 1 nM
same,IC50,[18],80.2 ± 5.9 nM
same,IC50,[19],60.7 ± 0.5 nM
same,IC50,[20],251 ± 57.7 nM
same,IC50,[21],134 ± 7.7 nM
same,IC50,[22],232 ± 13.2 nM
same,IC50,[23],77.6 ± 2.8 nM
same,concentration at 6 h,[24]; 100 mg/kg,676 ng/g
same,concentration at 12 h,[24]; 100 mg/kg,823 ng/g
same,concentration at 24 h,[24]; 100 mg/kg,271 ng/g
same,concentration at 48 h,[24]; 100 mg/kg,10.7 ng/g
same,concentration at 6 h,[24]; 150 mg/kg,1440 ng/g
same,concentration at 12 h,[24]; 150 mg/kg,3420 ng/g
same,concentration at 24 h,[24]; 150 mg/kg,900 ng/g
same,concentration at 48 h,[24]; 150 mg/kg,116 ng/g
same,Hsp90 client protein levels (western blot),[25],"deplete the Hsp90 client proteins EGFR, Akt, Cdk4 and CyclinD1"
same,IC50,[26],576 ± 14.8 nM
